This passage reports self-cleavage results from the RNAGym collection of RNA variant scans (doi:10.1002/anie.201605470).

The labels stand for the following.
B1: Osa-1-4 twister ribozyme (parent)
chain: CCGCCUAACACUGCCAAUGCCGGUCCCAAGCCCGGAUAAAAGUGGAGGGGGCGG

Variants of B1 are the subject of this series. Kind of series: self-cleavage, relative activity (ratio to wild type); higher = more cleavage; co-transcriptional. The essentials: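 A DNA template was synthesised for a 54-nucleotide twister ribozyme from Oryza sativa, with 97 % wild-type base and 1 % of each other base at each of the 48 positions downstream of the cleavage site. The ribozyme cleaved itself co-transcriptionally during 2 h of in vitro transcription at 37 °C. Reverse transcription with a template-switching oligonucleotide, PCR amplification and deep sequencing followed, and cleavage status came from reads with or without upstream sequence. Relative activity is the fraction cleaved normalised to wild type.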
For the variant C31U G34A, the self-cleavage was determined as 0.42.
In the case of C31U G34C it was 0.24; in that of C31U G34U, 0.56; in that of C31G U43G, 0.09.
In the case of C31G U43A it was 0.1.
In the case of C31G U43C it was 0.06; in that of G30A G54C, 0.04.
G30A G54A: the self-cleavage was found to be 0.05.
As for G30A G54U, the figure is 0.06; as for C31U G45U, 0.04; as for C31U G45A, 0.04.
Take C31U G45C: the self-cleavage was determined as 0.04.
In the case of C31U C9A it was 0.11; in that of C31U C9G, 0.16.
In the case of C31U C9U it was 0.32.
As for C31U G22U, the figure is 0.3; as for C31U G22A, 0.52.
Take C31U G22C: the self-cleavage was 0.07.
As for G30C, the self-cleavage is 0.04.
In the case of G30U it was 0.04.
For G30C U43G, the self-cleavage is 0.05.
In the case of G30C U43C, the self-cleavage is 0.04.
G30C U43A: the self-cleavage stood at 0.05.
In the case of G30A U12A it was 0.03.
In the case of G30A U12C it was 0.03.
As for G30A U12G, the figure is 0.02; as for C31A U24A, 0.02.
In the case of C31A U24C, the self-cleavage was found to be 0.02.
In the case of C31A U24G it was 0.01.
C31A U12A: the self-cleavage is 0.04.
In the case of C31A U12G it was 0.04; in that of C31A U12C, 0.02; in that of C31A G48A, 0.02.
As for C31A G48U, the figure is 0.01; as for C31A G48C, 0.02; as for C31U G44A, 0.29.
In the case of C31U G44U it was 0.51.
As for C31U G44C, the self-cleavage turned out to be 0.62.
Regarding C31A C33A, the self-cleavage stood at 0.05.
Consider C31A C33U, for which the self-cleavage turned out to be 0.03.
Turning to C31A C33G, the self-cleavage was found to be 0.02.
In the case of C31U C33A it was 0.08; in that of C31U C33G, 0.06; in that of C31U C33U, 0.31.
As for C31G U37G, the figure is 0.14; as for C31G U37A, 0.12.
As for C31G U37C, the figure is 0.09; as for G30C U18C, 0.05; as for G30C U18A, 0.05.
As for G30C U18G, the self-cleavage is 0.06.
As for C31A G45U, the figure is 0.02; as for C31A G45A, 0.02.
In the case of C31A G45C it was 0.01; in that of C31G C33A, 0.04; in that of C31G C33G, 0.03.
As for C31G C33U, the self-cleavage came to 0.06.
For G30A G51A, the self-cleavage is 0.04.
In the case of G30A G51C it was 0.02; in that of G30A G51U, 0.04; in that of C31U G13A, 0.89.
Regarding C31U G13U, the self-cleavage is 0.05.
As for C31U G13C, the figure is 0.02; as for C31A G53C, 0.01.
In the case of C31A G53A, the self-cleavage was found to be 0.04.
In the case of C31A G53U it was 0.03.
As for G30U G49A, the figure is 0.02; as for G30U G49C, 0.02.
Take G30U G49U: the self-cleavage was 0.03.
Turning to C31A G23U, the self-cleavage was 0.02.
As for C31A G23C, the figure is 0.02; as for C31A G23A, 0.03.
Regarding C31G G54U, the self-cleavage was found to be 0.19.
As for C31G G54A, the figure is 0.1; as for C31G G54C, 0.07; as for C31G G35C, 0.04.
In the case of C31G G35A it was 0.15; in that of C31G G35U, 0.12.
As for G30U U43C, the figure is 0.04; as for G30U U43G, 0.04.
As to G30U U43A, the self-cleavage came out at 0.04.
As for C31G G53C, the figure is 0.04.
With C31G G53A, the self-cleavage was 0.08.
As for C31G G53U, the figure is 0.07; as for C31U G19U, 0.05; as for C31U G19C, 0.06.
In the case of C31U G19A, the self-cleavage was found to be 0.14.
As to G30A U18G, the self-cleavage is 0.06.
As for G30A U18A, the figure is 0.07; as for G30A U18C, 0.04.
In the case of C31G it was 0.11; in that of C31U, 0.97.
In the case of C31A it was 0.04; in that of G30C G45U, 0.02.
For G30C G45A, the self-cleavage stood at 0.03.
In the case of G30C G45C it was 0.02.
Take G30U G54A: the self-cleavage turned out to be 0.03.
For G30U G54U, the self-cleavage was determined as 0.05.
G30U G54C: the self-cleavage was 0.03.
Take G30C G53C: the self-cleavage was 0.02.
As for G30C G53U, the figure is 0.04; as for G30C G53A, 0.04; as for G30C G42U, 0.02.
In the case of G30C G42A it was 0.04; in that of G30C G42C, 0.04; in that of C31G G51A, 0.08.
As for C31G G51C, the figure is 0.04; as for C31G G51U, 0.05.
For the variant G30C G50A, the self-cleavage is 0.04.
In the case of G30C G50C it was 0.05; in that of G30C G50U, 0.05.
In the case of C31A G50U it was 0.04.
In the case of C31A G50A it was 0.04; in that of C31A G50C, 0.04; in that of C31A G30A, 0.02.
For the variant C31A G30U, the self-cleavage is 0.01.
In the case of C31A G30C it was 0.03; in that of C31U C52U, 0.96; in that of C31U C52G, 0.75.
In the case of C31U C52A it was 0.57; in that of C31A C9A, 0.02; in that of C31A C9U, 0.03.
On to C31A C9G, for which the self-cleavage came out at 0.04.
As for C31U G30U, the figure is 0.03; as for C31U G30A, 0.03; as for C31U G30C, 0.03.
G30C G34C: the self-cleavage came to 0.04.
In the case of G30C G34U it was 0.04; in that of G30C G34A, 0.07; in that of G30A U43C, 0.02.
Regarding G30A U43A, the self-cleavage is 0.04.
As to G30A U43G, the self-cleavage is 0.04.
In the case of G30U G53A, the self-cleavage stood at 0.04.
With G30U G53U, the self-cleavage was found to be 0.04.
In the case of G30U G53C, the self-cleavage turned out to be 0.03.
In the case of G30U G44C it was 0.04; in that of G30U G44A, 0.04; in that of G30U G44U, 0.05.
In the case of G30U G34U it was 0.04; in that of G30U G34A, 0.04; in that of G30U G34C, 0.05.
In the case of G30C G48C, the self-cleavage was found to be 0.02.
For G30C G48A, the self-cleavage was 0.02.
In the case of G30C G48U it was 0.02.
Take C31A G54C: the self-cleavage was determined as 0.04.
As for C31A G54U, the figure is 0.05; as for C31A G54A, 0.04.
On to C31G G48A, for which the self-cleavage is 0.03.
As for C31G G48U, the figure is 0.02; as for C31G G48C, 0.03; as for C31A G34A, 0.05.
As for C31A G34C, the self-cleavage stood at 0.04.
In the case of C31A G34U it was 0.04.
G30C G35A: the self-cleavage was found to be 0.05.
In the case of G30C G35C it was 0.04.
In the case of G30C G35U it was 0.04; in that of C31G G22A, 0.11; in that of C31G G22C, 0.04.
On to C31G G22U, for which the self-cleavage amounted to 0.05.
With C31G G23U, the self-cleavage was found to be 0.03.
Consider C31G G23A, for which the self-cleavage was found to be 0.06.
With C31G G23C, the self-cleavage was found to be 0.11.
As for C31G G34U, the figure is 0.08; as for C31G G34C, 0.1.
Take C31G G34A: the self-cleavage worked out at 0.11.
As for C31G G13C, the figure is 0.06; as for C31G G13A, 0.06.
In the case of C31G G13U it was 0.04.
